UCH37 DUB inh = inhibitors of human UCH37 deubiquitinase, primary screen, biochemical, Ub-AMC cleavage, fluorescence; purified proteasome/UCH37; inhibition, % (concentration not given with the values); actives 0.33% (n = 330,000); AID 588478, 2011;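 active = mean inhibition over replicate wells above about 20%, limit read from the data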;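 also: 0% = compound-free wells with enzyme and 100% = wells lacking proteasome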
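System: Proteasome-associated human UCH37 deubiquitinase; Input: 0.15 nM proteasome in added enzyme buffer; Also added: Ub-AMC substrate from 1 µM stock; Incubation: 30 min compound-proteasome preincubation then 25 min substrate reaction, room temperature; Detection: fluorescence, ex 355 nm, em 460 nm; Read-out: % inhibition of Ub-AMC cleavage fluorescence; Benchmarks: no-proteasome and no-compound wells.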
Rin1-Abl PPI inh = inhibitors of Rin1-Abl protein binding, primary screen, biochemical, TR-FRET. Tyrosine-protein kinase ABL1 (Homo sapiens) + Ras and Rab interactor 1 (Homo sapiens), …. inhibition, % at 7.35 µM. actives 0.4% (n = 360,000). AID 588664, 2011; in the data active = inhibition above about 5%, passing the limit was not always enough
ATG4B inhibitor = ATG4B protease inhibitors, primary screen, biochemical, fluorescence, uHTS | Cysteine protease ATG4B (Homo sapiens), Q9Y4P1 | inhibition, % at 8.33 µM | ATG4B cleavage of LC3-PLA2, NBD-HPC fluorescence, 1 h | actives 0.51% (n = 340,000); in the data active = inhibition above about 40%
Target sequence (Q9Y4P1 whole entry, looked up): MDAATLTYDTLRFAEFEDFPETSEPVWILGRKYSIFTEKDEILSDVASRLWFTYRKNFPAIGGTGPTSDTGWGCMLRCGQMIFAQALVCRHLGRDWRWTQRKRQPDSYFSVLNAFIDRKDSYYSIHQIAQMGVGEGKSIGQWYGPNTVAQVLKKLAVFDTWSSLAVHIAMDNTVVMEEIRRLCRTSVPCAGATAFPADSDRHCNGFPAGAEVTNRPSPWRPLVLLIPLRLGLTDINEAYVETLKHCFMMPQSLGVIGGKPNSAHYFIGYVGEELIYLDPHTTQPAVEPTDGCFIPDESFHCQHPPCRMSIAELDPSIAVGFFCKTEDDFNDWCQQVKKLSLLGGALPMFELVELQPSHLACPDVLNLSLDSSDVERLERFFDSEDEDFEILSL
TbMetRS inhib = T. brucei MetRS inhibitors, primary screen, biochemical, luminescence; methionyl-tRNA synthetase (Trypanosoma brucei brucei); purified T. brucei MetRS, ATP depletion, Kinase-Glo luminescence; inhibition, % at 11.9 µM; actives 0.4% (n = 360,000); AID 624268, 2012;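 active = inhibition above a per-plate cutoff of the control wells' mean inhibition plus 3 SD, cut at about 5.5% in these data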;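 also: 0% = DMSO wells median and 100% = median of wells with control inhibitor compound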
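Test system – parasite MetRS enzyme · Reagent – substrates ATP, L-methionine and bulk Escherichia coli tRNA · Doses – 11.9 µM compound single dose, 0.9% DMSO · Times – 15 min enzyme-compound preincubation, 2 h reaction, 10 min detection, 25 °C · Signal – Kinase-Glo luminescence, ATP depletion format · Controls – DMSO-only wells as low control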
Tb MetRS conf = T. brucei MetRS inhibitors, confirmation, biochemical, luminescence; shares compounds with TbMetRS inhib; T. brucei MetRS enzyme, luminescence (ATP depletion); inhibition, % at 11.9 µM; actives 93% (n = 1,400); in the data active = inhibition above about 7%
Jurkat cytotox = Jurkat T cell cytotoxicity, cytotoxicity control for T. brucei MetRS inhibitor project, luminescence, high throughput. shares compounds with TbMetRS inhib. Jurkat cells viability, ATP luminescence. inhibition, % at 8.3 µM. actives 12% (n = 1,400). AID 624413, 2012; in the data active = inhibition above about 15%;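 also: 0% = vehicle and 100% = reference inhibitor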
TbMetRS FP orth = T. brucei MetRS inhibitors, orthogonal assay for T. brucei MetRS inhibitor project, biochemical, fluorescence polarization. shares compounds with TbMetRS inhib. purified T. brucei MetRS. inhibition, % at 11.9 µM. actives 44% (n = 1,400). AID 651607, 2012; in the data active = inhibition above about 17%;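 also: 0% = vehicle wells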
An asterisk follows results filed as active. Hits are enriched below; roughly 1.4% of the tested compounds scored in any of these assays.

Screening Clc1ccc(CNc2ncnc3[nH]ncc23)cc1Cl returned UCH37 DUB inh 4, Rin1-Abl PPI inh 3, ATG4B inhibitor -3, TbMetRS inhib 7.1*, Tb MetRS conf 29*, Jurkat cytotox -2 and TbMetRS FP orth 17*.
`O=C(CNC(=O)c1cccc(Br)c1)N/N=C/c1ccc[nH]1` gave Rin1-Abl PPI inh 0, ATG4B inhibitor -4, TbMetRS inhib 20*, Tb MetRS conf 53*, Jurkat cytotox 15 and TbMetRS FP orth 24*.
Screening Cc1nc(NS(=O)(=O)c2cccs2)c2c3c(sc2n1)CCC3 returned UCH37 DUB inh -2, Rin1-Abl PPI inh 0, ATG4B inhibitor 4 and TbMetRS inhib 0.
O=c1c(Cc2ccc(Cl)cc2Cl)c(O)ccn1Cc1ccc(Cl)cc1 was read as UCH37 DUB inh 1, Rin1-Abl PPI inh -1, ATG4B inhibitor 2, TbMetRS inhib 5.9*, Tb MetRS conf 16*, Jurkat cytotox 6 and TbMetRS FP orth 13.
Screening Cc1ccc2nc(SCC(=O)NC3CCS(=O)(=O)C3)[nH]c2c1 (stereo not given) returned UCH37 DUB inh -3, Rin1-Abl PPI inh 5, ATG4B inhibitor -4, TbMetRS inhib 9.7*, Tb MetRS conf 37*, Jurkat cytotox -9 and TbMetRS FP orth 14.
CN(C)S(=O)(=O)c1cc(NC(=O)c2ccc(-n3ccnc3)c([N+](=O)[O-])c2)ccc1Cl was read as UCH37 DUB inh -2, Rin1-Abl PPI inh 0, ATG4B inhibitor -9, TbMetRS inhib 9.9*, Tb MetRS conf 22*, Jurkat cytotox 34* and TbMetRS FP orth 14.
Screening COc1ccc(CNC(=O)CSc2nc3ccc(C)cc3[nH]2)cc1 returned UCH37 DUB inh 5, Rin1-Abl PPI inh -2, ATG4B inhibitor 3, TbMetRS inhib 29*, Tb MetRS conf 48*, Jurkat cytotox -2 and TbMetRS FP orth 21*.
Screening CCOC(=O)C(C)Sc1nnc2c3ccccc3n(C)c2n1 (stereo not given) returned UCH37 DUB inh 8, Rin1-Abl PPI inh -5, ATG4B inhibitor -10 and TbMetRS inhib -1.
CCN(C(=O)CSc1nnc(Nc2ccccc2)s1)C1CCS(=O)(=O)C1 (stereo not given) was read as UCH37 DUB inh -1, Rin1-Abl PPI inh 1, ATG4B inhibitor 1, TbMetRS inhib 7.4*, Tb MetRS conf 16*, Jurkat cytotox -7 and TbMetRS FP orth 4.
Screening O=C(CC1S/C(=N/N=Cc2cccs2)NC1=O)Nc1ccc(Cl)c(Cl)c1 (stereo not given) returned UCH37 DUB inh 2.
Screening O=C(N=C1SC2CS(=O)(=O)CC2N1Cc1ccccc1)C1CCCO1 (stereo not given) returned UCH37 DUB inh 2, Rin1-Abl PPI inh 2, ATG4B inhibitor -6 and TbMetRS inhib 0.
COC(=O)CC/C(O)=C1\C(=O)CC(C)(C)CC1=NCc1nc2ccccc2[nH]1 was read as UCH37 DUB inh 2, Rin1-Abl PPI inh -4, ATG4B inhibitor 1, TbMetRS inhib 48*, Tb MetRS conf 67*, Jurkat cytotox -4 and TbMetRS FP orth 35*.
Screening COc1c(Br)cc(/C=N/n2c(-c3ccccc3)n[nH]c2=S)c(O)c1Br returned Rin1-Abl PPI inh 3, ATG4B inhibitor 17 and TbMetRS inhib -1.
Screening CCOC(=O)C1(C(C)(C)CC)CC(CSc2nc3ccccc3[nH]2)OC1=O (stereo not given) returned UCH37 DUB inh 1, Rin1-Abl PPI inh -2, ATG4B inhibitor -4, TbMetRS inhib 5.7*, Tb MetRS conf 15*, Jurkat cytotox 8 and TbMetRS FP orth 8.
For CCOc1ccc2c(c1)nc(NCCCO)n2Cc1ccccc1 the results were UCH37 DUB inh 3, Rin1-Abl PPI inh -1, ATG4B inhibitor 0 and TbMetRS inhib 0.
For COc1ccc(OC)c(-n2c(SCC(=O)Nc3cc(C)on3)nnc2-c2c[nH]c3ccccc23)c1 the results were UCH37 DUB inh 4, Rin1-Abl PPI inh -1, ATG4B inhibitor -8, TbMetRS inhib 18*, Tb MetRS conf 25*, Jurkat cytotox 6 and TbMetRS FP orth 9.
`Cn1c(CCCOc2ccc(Cl)cc2Cl)nnc1SCC(=O)Nc1cccc(F)c1` gave UCH37 DUB inh 1, Rin1-Abl PPI inh 1, ATG4B inhibitor -5, TbMetRS inhib 6.8*, Tb MetRS conf 34*, Jurkat cytotox -5 and TbMetRS FP orth 41*.
Screening COc1ccc(CC(=O)OCC(=O)Nc2ccc(Br)cc2)cc1 returned UCH37 DUB inh 3, Rin1-Abl PPI inh -1, ATG4B inhibitor -8, TbMetRS inhib 11*, Tb MetRS conf 31*, Jurkat cytotox -9 and TbMetRS FP orth 25*.
Screening CCN(CC)Cc1c(O)ccc2c(C)c(CC(=O)OC)c(=O)oc12 returned UCH37 DUB inh inactive, Rin1-Abl PPI inh -4, ATG4B inhibitor -6 and TbMetRS inhib 0.
`CN(C)c1ccc(NC(=O)c2cnsn2)cc1` gave UCH37 DUB inh 5, Rin1-Abl PPI inh -2, ATG4B inhibitor -6 and TbMetRS inhib 0.
Screening O=C1CN(S(=O)(=O)c2ccc(Cl)cc2)CC(=O)N1CCc1ccccc1 returned UCH37 DUB inh 6, Rin1-Abl PPI inh 2, ATG4B inhibitor -2 and TbMetRS inhib 0.
Screening CC(C)(C)OC(=O)NC(=NCCCc1cn(CC(=O)N2CCN(C(=O)OC(C)(C)C)CC2)nn1)NC(=O)OC(C)(C)C returned UCH37 DUB inh 2, Rin1-Abl PPI inh 5, ATG4B inhibitor -10 and TbMetRS inhib 0.
For Cc1cc(C)n(CCC(=O)N/N=C/c2ccc(O)cc2)n1 the results were Rin1-Abl PPI inh -1, ATG4B inhibitor -5 and TbMetRS inhib -1.
For COc1ccc(CN=C(NS(=O)(=O)c2cccs2)SC)cc1 the results were UCH37 DUB inh 0, Rin1-Abl PPI inh -2, ATG4B inhibitor -7 and TbMetRS inhib 0.
For Cc1sc(-c2ccccn2)nc1OC(=O)c1ccc(Cl)c(Cl)c1 the results were UCH37 DUB inh 5, Rin1-Abl PPI inh -1, ATG4B inhibitor -7, TbMetRS inhib 14*, Tb MetRS conf 3, Jurkat cytotox 2 and TbMetRS FP orth 0.
